Measured values taken from PMC11589143 (Nature Communications, 2024).

Columns and labels:
His-tagged WT Mina53 = test: In vitro demethylation, dot blotting, WT Mina53; format: biochemical; conditions: 2 h at 37 °C, cofactors
[1] = tested on: inactive mutant (H179Y/D181G/H240Y) of Mina53; test: In vitro demethylation, dot blotting, inactive mutant Mina53; format: biochemical; conditions: 2 h at 37 °C, cofactors
[2] = biological target: FITC-conjugated H4R3me2a peptide; test: MST
WT Mina53 = test: LC-MS of in vitro demethylation products, WT Mina53; format: biochemical; conditions: high-resolution MS
In short: (§1)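 Reaction mixtures were brought to 0.2% TFA and 2% acetonitrile (final) and desalted on C18 ZipTips (activated in 80% acetonitrile/0.1% TFA, equilibrated in 0.1% TFA). Separation was on an HSS T3 UPLC column with 0.1% formic acid in water versus acetonitrile/0.1% formic acid. Detection used positive-mode ESI TOF MS scanning 400-1500 m/z, and relative peptide abundance was compared.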

[3] = tested on: mutant Mina53 (D329A/D333A); test: Microscale thermophoresis, mutant Mina53; format: binding; conditions: MST; D333A/D329A mutant vs WT; n=3 independent assays
In short: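 His-tagged Mina53 was titrated from 3 nM to 0.1 mM against 25 nM FITC-labelled H4R3me2a peptide. Mixtures were incubated 15 min in 30 mM Hepes, 150 mM NaCl, pH 7.5, then loaded into glass capillaries for microscale thermophoresis. KD was fitted from the thermophoresis response.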

[4] = tested on: catalytically inactive mutant Mina53; test: LC-MS of in vitro demethylation products, mutant Mina53; format: biochemical; conditions: high-resolution MS
In short: as §1

Mina53 = Mina53 (Homo sapiens, UniProt Q8IUF8); test: Formaldehyde release assay; format: biochemical; conditions: AAPT (modified NASH), ex 355 nm / em 470 nm
In short: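 After the demethylation reaction, samples were TCA-precipitated and 1% Tris buffer was added. An equal volume of AAPT buffer was added to the supernatant and incubated 30 min at room temperature. Formaldehyde was quantified against a standard curve from serial dilutions of 37% formaldehyde. Km and kcat were fitted to the Michaelis-Menten equation.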

His-tagged Mina53 = test: Pulldown of synthetic H4R3 peptides with purified His-tagged Mina53; format: binding; conditions: H4R3 peptides with different R3 modifications
[5] = tested on: HEK293T nuclear proteins (H4R3me2a interactors); test: Proteome-wide photoaffinity capture, dimethyl labelling, LC-MS; format: binding, Homo sapiens; conditions: |log2 fold change| > 2, P < 0.05; vs peptide without pLeu
In short: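 HEK293T cells were lysed in RSB buffer and crude nuclei resuspended in crosslinking buffer (100 mM HEPES, 1.5 mM MgCl2, 150 mM KCl, pH 7.5). Nuclei received 100 µM biotinylated pLeu peptide in the dark, then 365 nm UV on ice. After washing and sonication, proteins were captured on streptavidin and washed stringently. Only proteins quantified in both replicates were kept, with two-tailed unpaired t-test P-values.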

Chain of His-tagged Mina53 (Myc-induced nuclear antigen 53), wild type (Q8IUF8 whole entry): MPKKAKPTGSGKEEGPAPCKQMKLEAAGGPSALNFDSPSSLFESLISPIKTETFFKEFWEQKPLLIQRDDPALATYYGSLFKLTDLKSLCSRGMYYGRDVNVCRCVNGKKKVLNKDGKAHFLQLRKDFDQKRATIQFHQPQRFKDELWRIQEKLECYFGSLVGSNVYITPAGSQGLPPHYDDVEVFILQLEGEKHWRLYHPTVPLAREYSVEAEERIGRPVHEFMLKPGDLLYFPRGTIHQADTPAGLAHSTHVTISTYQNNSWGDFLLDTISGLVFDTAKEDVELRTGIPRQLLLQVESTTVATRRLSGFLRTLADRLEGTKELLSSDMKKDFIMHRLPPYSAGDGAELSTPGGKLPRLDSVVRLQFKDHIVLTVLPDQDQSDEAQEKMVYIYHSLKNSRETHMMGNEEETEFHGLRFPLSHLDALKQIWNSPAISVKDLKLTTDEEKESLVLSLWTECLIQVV
Chain of Mina53 (Q8IUF8 whole entry): as above

## APATGGV-Kme3-KPHRYRP(Biotin) [H3K36me3]
His-tagged WT Mina53
  Dot-blot signal change with WT Mina53: modestly decreased
[1]
  Dot-blot signal change with mutant Mina53: not mutant Mina53

## His-tagged Mina53 (Myc-induced nuclear antigen 53), wild type (from UniProt Q8IUF8 1-465) (enzyme)
[2]
  Kd: 27.6 µM

## SGR(Me1)GKGGKGLGKGGAKRHRKVGGK(Biotin) [H4R3me1]
His-tagged WT Mina53
  Dot-blot signal change with WT Mina53: drastically decreased
[1]
  Dot-blot signal change with mutant Mina53: not mutant Mina53
WT Mina53; H4R3me1 peptide as substrate
  Appearance of non-methylated peptide: modest non-methylated peptide appearance

## SGR(Me2a)GKGGKGLGKGGAKRHRKVGGK(Biotin) [H4R3me2a]
[3]
  Binding affinity of mutant Mina53: drastic loss of binding
His-tagged WT Mina53
  Dot-blot signal change with WT Mina53: drastically decreased
[1]
  Dot-blot signal change with mutant Mina53: not mutant Mina53
WT Mina53; WT Mina53
  Peptide peak shift (to mono-methylated peptide): 14 Da
[4]
  Peptide peak shift with mutant Mina53: not mutant Mina53
Mina53
  turn-over rate (kcat): 0.37 ± 0.08 s⁻¹

## SGR(Me2s)GKGGKGLGKGGAKRHRKVGGK(Biotin) [H4R3me2s]
His-tagged Mina53
  Amount of peptide pulled down by Mina53: in the smallest amount

## pLeuGRme2aGKGGKGLGKGGAKKbio-NH2 [H4R3me2a-pLeu-biotin]
[5]
  Enrichment of SND1, SMNDC1 and PRMT1 in pLeu-containing peptide sample: enriched
